A selection: hits, their analogues and other compounds. The true share with any hit is near 2.9%.
Runt-CBFb FRET: inhibitors of RUNX1 Runt–CBFb binding, primary screen, biochemical, FRET, Cerulean-Runt, Venus-CBFb, uHTS | Runt-related transcription factor 1 (Homo sapiens) + Core-binding factor subunit beta … | Cerulean-Runt/Venus-CBFb FRET ratio 530/480, 1 h | inhibition, % at 20 µM | actives 0.46% (n = 220,000) | AID 1496, 2009;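 active = inhibition over about 50% at 20 µM in the single-dose screen, limit read from the data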;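 also: 0% = DMSO wells and 100% = excess unlabeled CBFb competitor control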
Target sequence (Q01196 whole entry, looked up): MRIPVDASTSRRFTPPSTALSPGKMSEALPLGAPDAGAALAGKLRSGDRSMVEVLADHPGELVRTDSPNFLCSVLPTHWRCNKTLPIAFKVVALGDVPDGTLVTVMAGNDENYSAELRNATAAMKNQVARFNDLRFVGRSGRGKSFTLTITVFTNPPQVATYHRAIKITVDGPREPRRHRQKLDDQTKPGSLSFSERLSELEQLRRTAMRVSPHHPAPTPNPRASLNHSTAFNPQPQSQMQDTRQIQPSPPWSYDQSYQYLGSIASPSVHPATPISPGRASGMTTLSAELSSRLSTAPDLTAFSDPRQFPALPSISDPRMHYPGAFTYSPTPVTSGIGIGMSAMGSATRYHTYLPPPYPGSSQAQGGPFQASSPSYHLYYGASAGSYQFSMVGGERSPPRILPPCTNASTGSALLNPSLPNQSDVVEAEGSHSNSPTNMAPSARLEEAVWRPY
Target sequence (Q13951 whole entry, looked up): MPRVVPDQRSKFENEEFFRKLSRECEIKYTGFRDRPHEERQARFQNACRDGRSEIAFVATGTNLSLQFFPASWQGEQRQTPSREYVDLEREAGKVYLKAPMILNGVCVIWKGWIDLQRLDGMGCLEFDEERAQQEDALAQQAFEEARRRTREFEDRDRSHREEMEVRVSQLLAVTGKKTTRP
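Doses: 20 µM compound in 1% DMSO | Material: Cerulean-labeled Runt domain protein | Amount: Each fluorescent fusion protein 100 nM | Schedule: Two 1 h room-temperature incubations shielded from light | Measured by: FRET fluorescence | Evaluation: Loss of energy transfer signal | Controls: Unlabeled CBFb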
PfM18AAP inh: PfM18AAP inhibitors, malaria aminopeptidase, primary screen, biochemical, QFRET, recombinant enzyme; M18 aspartyl aminopeptidase (Plasmodium falciparum 3D7); H-Glu-NHMec fluorogenic cleavage; inhibition, % at 7.35 µM; actives 1.2% (n = 290,000); AID 1822, 2009;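 active = inhibition above the campaign mean inhibition over all tested compounds plus 3 SD, cut at about 28% in these data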;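 also: 0% = plate median of test compound wells and 100% = 2 mM ZnCl2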
Runt-SMMHC FRET: inhibitors of RUNX1 Runt–CBFb-SMMHC binding, primary screen, biochemical, FRET, Cerulean-Runt, Venus-CBFb-SMMHC, uHTS. Runt-related transcription factor 1 (Homo sapiens) + Core-binding factor subunit beta …. Cerulean-Runt/Venus-CBFb-SMMHC FRET ratio 530/480, 1 h. inhibition, % at 20 µM. actives 0.74% (n = 220,000). AID 1434, 2008;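 active = mean inhibition across duplicate retests at 20 µM reaching about 50%, limit read from the data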;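 also: 0% = DMSO wells and 100% = wells with excess untagged CBFb-SMMHC; inhibitors lower the FRET ratio by blocking Runt binding to CBFb-SMMHC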
RBBP9 inh: human RBBP9 inhibitors, primary screen, biochemical, fluorescence polarization, FP-Rh probe, HTS. recombinant RBBP9. inhibition, % at 7.94 µM. actives 0.2% (n = 220,000). AID 1515, 2009;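 active = inhibition above the campaign mean of all tested compounds plus 3 SD, cut at about 14% in these data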;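 also: plate controls were DMSO wells with RBBP9 for no effect and wells lacking RBBP9 protein for full effect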
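System: RBBP9 protein / Buffer or medium: Tris/NaCl buffer pH 8.0 with 0.1% Pluronic / Probe or stimulus: Serine-hydrolase probe FP-Rh, 375 nM pre-mixing / Dosing: 7.94 µM single dose, 0.794% DMSO / Times: enzyme-compound preincubation 30 min, then probe labeling 45 min, 25 °C / Technique: fluorescence polarization (mP), excitation 525 nm, emission 598 nm / Replication: singlicate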
RanGTP-Impb inh: inhibitors of RanGTP-importin-beta interaction, primary screen, biochemical, FRET, CFP-Ran, YFP-importin-beta, homogeneous; Ran GTPase (GTP-bound) - importin-beta complex; cell-free CFP-Ran/YFP-importin-beta FRET ratio; inhibition, % (concentration not given with the values); actives 1.1% (n = 300,000);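 active = more than half of the replicate wells show a fall in the fluorescence ratio signal beyond about 16%, limit read from the data, passing the limit was not always enough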;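 also: 0% = DMSO wells and 100% = Ran loaded with GDP instead of GTP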
Hck-Nef inh: inhibitors of Nef-activated human Hck kinase, primary screen, biochemical, Z-Lyte FRET, 384-well, Hck-YEEI. inhibition, % at 20 µM. AID 463187, 2010. actives 0.68% (n = 220,000). Recombinant Hck-YEEI plus Nef, Z-Lyte FRET kinase assay;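 active = Hck-Nef kinase inhibition above about 50%, limit read from the data; inactive = inhibition below that limit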;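 also: 0% = DMSO with Hck plus Nef and 100% = Hck alone without Nef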
An asterisk follows results filed as active.

Results for CCCCn1c(=NC(=O)c2ccc3c(c2)OCO3)c(C#N)cc2c(=O)n3cccc(C)c3nc21 ?
Runt-CBFb FRET: 56*; PfM18AAP inh: -8; Runt-SMMHC FRET: 39; RBBP9 inh: 1; Hck-Nef inh: 3

How did N#CCC(=O)N/N=C/c1ccc(N2N=C(c3ccccc3)CC2c2ccccc2)cc1 (stereo unspecified) do in these assays?
PfM18AAP inh: 26; RanGTP-Impb inh: 99*

Results for O=C(Cc1ccon1)c1ccc(O)cc1O ?
PfM18AAP inh: 16; RanGTP-Impb inh: -1

How did CCc1ccccc1NC(=O)COC(=O)c1cccs1 do in these assays?
PfM18AAP inh: -1; RanGTP-Impb inh: -2

How did Cc1cccc(C(=O)N/C(=C\c2ccco2)C(=O)N2CCCC2)c1 do in these assays?
PfM18AAP inh: 29*; RanGTP-Impb inh: 4

What do the screens show for `O=C(c1ccco1)[C@@H]1[C@@H]2C(=O)N(c3ccc(F)cc3)C(=O)[C@@H]2C2c3ccccc3C=CN21` (stereo partly specified)?
Runt-CBFb FRET: -13; PfM18AAP inh: 19; Runt-SMMHC FRET: -45; RBBP9 inh: -5; RanGTP-Impb inh: 45*; Hck-Nef inh: 1

How did COC(=O)C1=C(C(=O)OC)C2C(C)=CC(C)=CN2C(C(=O)OC)=C1C(=O)OC (stereo unspecified) do in these assays?
Runt-CBFb FRET: 2; PfM18AAP inh: 6; Runt-SMMHC FRET: 9; RBBP9 inh: -9; RanGTP-Impb inh: 72*; Hck-Nef inh: 3

What do the screens show for `CN1CCN(NC(=O)c2ccc(Cl)s2)CC1`?
Runt-CBFb FRET: -2; PfM18AAP inh: -2; Runt-SMMHC FRET: -1; RBBP9 inh: -3; RanGTP-Impb inh: 1; Hck-Nef inh: 8

Results for Cc1ccc(CNC(=O)C2CCCN(S(=O)(=O)N3CC(C)CC(C)C3)C2)cc1 (stereo unspecified) ?
PfM18AAP inh: -9; RanGTP-Impb inh: -2

Results for OCCN(CCO)Cc1ccc(Br)cc1 ?
Runt-CBFb FRET: 1; PfM18AAP inh: 7; Runt-SMMHC FRET: 4; RBBP9 inh: 4; RanGTP-Impb inh: -4; Hck-Nef inh: -2

Results for O=c1oc2cc(O)ccc2c2c1CCCC2 ?
Runt-CBFb FRET: 48; PfM18AAP inh: -6; Runt-SMMHC FRET: 108*; RBBP9 inh: -1; RanGTP-Impb inh: 10; Hck-Nef inh: 38

How did Cc1ccc2sc(N3CCN(C(=O)C4=COCCO4)CC3)nc2c1C do in these assays?
RanGTP-Impb inh: -3

What do the screens show for `N=C1SC(CC(=O)Nc2ccc([N+](=O)[O-])cc2)C(=O)N1c1ccccc1` (stereo unspecified)?
Runt-CBFb FRET: 1; PfM18AAP inh: 29*; Runt-SMMHC FRET: 3; RBBP9 inh: 0; RanGTP-Impb inh: 0; Hck-Nef inh: 17

What do the screens show for `OCCNc1nc(-c2ccccc2)c2ccccc2n1`?
Runt-CBFb FRET: 10; PfM18AAP inh: 1; Runt-SMMHC FRET: 10; RBBP9 inh: -2; RanGTP-Impb inh: 1; Hck-Nef inh: 8

How did Cc1c(-c2cc(C(=O)O)c3ccccc3n2)cnn1C do in these assays?
Runt-CBFb FRET: 0; PfM18AAP inh: 6; Runt-SMMHC FRET: -2; RBBP9 inh: -3; RanGTP-Impb inh: 0; Hck-Nef inh: 24

How did CN1CCc2c(C#N)c(N3CCCCC3)nc(N3CCOCC3)c2C1 do in these assays?
PfM18AAP inh: 18; RBBP9 inh: 1; RanGTP-Impb inh: 0; Hck-Nef inh: 2

How did CCCn1c2ccccc2c2cnn(CC(=O)NCCN(C)C)c(=O)c21 do in these assays?
PfM18AAP inh: 1; RanGTP-Impb inh: 20*

Assay outcomes (PubChem)
